# Source: PubChem
# L major viab: Leishmania major promastigote growth inhibition, primary screen; Leishmania major promastigotes, resazurin fluorescence viability; inhibition, % at 10 µM; 9% of 200,000 active; AID 1063, 2008;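 also: promastigotes grown with compound for 44 hours at 28 °C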
# CHOP inhibitor: inhibitors of CHOP promoter induction, primary screen, cell-based, unfolded protein response, luciferase reporter; CHO-K1 CHOP-promoter luciferase, tunicamycin-induced, 15-18 h; inhibition, % at 10 µM; 3.8% of 220,000 active;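 active = compounds that reduced the stress-induced luciferase reporter signal by more than about 70% of percent inhibition, limit read from the data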;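 also: 0% = tunicamycin plus vehicle and 100% = wells without tunicamycin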
# Wee1 stabilizer: Wee1 degradation inhibitors, primary screen, cell-based, HeLa, Wee1K328M-luciferase, luminescence; 1.2% of 220,000 active; HeLa Luc-Wee1K328M stability; 100% = proteasome inhibitor MG132 effect; reporter increase, % at 5 µM; Wee1-like protein kinase (Homo sapiens), P30291;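 active = activation above the mean of all tested compounds plus 3 SD, set per screening run, cut at about 8.8% in these data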;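 also: cells exposed to compound for 20 h before luminescence read; 0% = DMSO alone and 100% = MG132 at 30 µM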
# PKD1 kinase inh: inhibitors of human PKD1 kinase, biochemical, fluorescence polarization. 0.056% of 200,000 active. PKD1 kinase fluorescence polarization assay. inhibition, % (concentration not given with the values). AID 797, 2007
# Arbovirus anti: antivirals against arbovirus infection, primary screen, cell-based, full library, 10K replicate subset | arbovirus infection cell-based antiviral screen | inhibition, % at 10 µM | 0.37% of 200,000 active | AID 1251, 2008; in the data active = inhibition above about 30%
# Rad51 HR inh: human RAD51 strand exchange inhibitors, primary screen, biochemical, fluorescence; AID 1385, 2008; inhibition, % at 10 µM; hRad51 DNA strand exchange, fluorescence dequenching; 0.085% of 200,000 active; DNA repair protein RAD51 homolog 1 (Homo sapiens), Q06609;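 active = inhibition above 40% at the single screening dose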;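 also: 0% = DMSO control wells and 100% = blanks with heterologous ssDNA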
# Target sequence (Q06609 whole entry, looked up): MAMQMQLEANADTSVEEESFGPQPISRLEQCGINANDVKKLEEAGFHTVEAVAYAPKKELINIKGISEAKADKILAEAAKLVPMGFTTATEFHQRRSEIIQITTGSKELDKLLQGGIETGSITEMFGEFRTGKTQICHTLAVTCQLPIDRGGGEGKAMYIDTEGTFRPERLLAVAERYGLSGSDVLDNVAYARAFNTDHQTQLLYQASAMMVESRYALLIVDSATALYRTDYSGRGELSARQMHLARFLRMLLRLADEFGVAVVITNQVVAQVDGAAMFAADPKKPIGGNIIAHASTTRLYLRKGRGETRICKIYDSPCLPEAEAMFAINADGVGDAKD
#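 System: human Rad51 nucleoprotein filaments preassembled on unlabelled ssDNA. Reagent: labelled 47-mer dsDNA for strand exchange. Schedule: 30-min compound preincubation and 15-min exchange, both room temperature. Measured by: FRET fluorescence dequenching, excitation 485 nm, emission 520 nm. Read-out: Fluorescence-based percent inhibition, control- and blank-normalised. Benchmarks: plate controls and plate blanks.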
# An asterisk follows results filed as active; / = no result given. This is a sample that favours compounds with a hit; in the whole collection about 12% have one here. Rule as the data show it, unless noted: active = inhibition above about 50%; inactive = the rest.
SMILES,L major viab,CHOP inhibitor,Wee1 stabilizer,PKD1 kinase inh,Arbovirus anti,Rad51 HR inh
Cc1ccc(CNC(=O)c2ccc(OCC3CCCO3)cc2)cc1 (stereo not drawn),67.6*,0.8,5.1,-13.0,-0.3,-5.0
O=C(CSc1ccncc1)Nc1ccc2ccccc2c1,90.8*,26.3,-1.4,71.1*,11.1,-11.6
Cc1ccc(NC(=O)c2ccc(F)cc2)cc1S(=O)(=O)N1CCCCCC1,48.7,15.7,-0.9,7.0,2.2,1.1
CC1=C(C(=O)OCc2ccccc2)C(c2ccsc2)C(C#N)=C(N)O1 (stereo not drawn),-1.7,-1.7,0.5,4.3,-3.3,-3.1
CCCC(=O)OCCNc1cc(Sc2nccn2C)c2nonc2c1[N+](=O)[O-],99.9*,108.4*,-1.0,-9.0,-37.9,-1.9
Cc1ccc([N+](=O)[O-])c(OCCN2CCNCC2)c1,-6.0,1.8,-2.5,4.1,-2.1,-7.0
CCCCCOC(=O)CCN1C(=O)/C(=C2\SC(=S)N(CCC(=O)OCCCCC)C2=O)SC1=S,/,-13.0,-3.7,/,/,/
COCc1cc(=O)n2[nH]c(-c3ccccc3)cc2n1,1.8,-16.6,-1.8,-4.2,-5.6,/
CCN(CC)c1ccc(/C=N\NC(=O)c2cccc3cc[nH]c23)cc1,/,-18.7,2.2,/,/,/
O=C(O)/C=C/C(=O)Nc1ccc(OC(F)(F)F)cc1Br,/,4.7,1.6,/,/,-14.4
CCC(=O)/C=C1/Sc2ccccc2N1CC,49.4,33.6,-1.4,2.2,-7.0,4.8
C/C(=N\NC(=O)c1cc(-c2cccc([N+](=O)[O-])c2)n[nH]1)c1ccccc1O,-9.4,94.4*,-0.4,-17.1,-32.6,-5.6
CCOC(=O)C(Cc1ccc(Cl)cc1Cl)c1ccno1 (stereo not drawn),6.3,23.6,0.6,-5.3,-3.3,6.7
CC(C)c1ccc(NC(=O)NN2CCOCC2)cc1,-7.6,-30.0,4.0,2.6,19.0,14.4
COc1ccc(C(=O)OCCCN(C)C)cc1OC,58.4*,19.6,0.8,5.3,12.9,10.4
COc1cc(/C=C(\C#N)C(=O)Nc2cc(C(F)(F)F)ccc2Cl)ccc1OCC(=O)Nc1cccc(C(F)(F)F)c1,-1.9,73.9*,-0.3,2.1,-11.7,3.3
O=C(Cc1ccc(-n2c(=O)c3ccccc3n(Cc3ccc(F)cc3)c2=O)cc1)NCC1CCCO1 (stereo not drawn),47.7,12.3,-1.6,-12.5,9.7,4.2
CCC1=NN2C(=N)/C(=C\c3cccn3-c3c(C)cccc3C)C(=O)N=C2S1,1.9,35.1,-1.4,1.5,31.4*,9.4
Cc1cc(C)nc(NC(=O)Nc2ccc3c(c2)OCO3)c1,2.4,71.2*,1.6,-4.5,-14.5,10.1
CCOc1ccc(NC(=O)CSc2nnc(COc3c(C)cccc3C)o2)cc1,-7.5,87.0*,-3.1,-8.1,5.5,6.3
Cc1cc(C(=O)NNC(=O)NC(C)C)no1,/,1.3,0.6,/,/,17.8
CCCc1nc2oc3ccccc3c(=O)c2c(=O)n1-c1ccc(C)cc1,/,-27.2,10.0*,/,/,-13.1
COc1ccc(/C=C/C(=O)NC(=S)Nc2cc3oc4ccccc4c3cc2OC)cc1,50.1*,23.7,3.0,-1.8,-3.6,-2.1
Cc1nc(N2CCCC2)c2nnn(Cc3ccccc3Cl)c2n1,-1.4,73.3*,1.2,-8.8,5.9,9.5
CCOc1ccc(NS(=O)(=O)c2ccc3c(c2)CCN3C(=O)C2CCC2)cc1,-1.7,81.9*,-3.7,-3.4,-4.5,-2.7
SMILES,L major viab,CHOP inhibitor,Wee1 stabilizer,PKD1 kinase inh,Arbovirus anti,Rad51 HR inh
COc1ccc(N(C(=O)CCl)C(C(=O)NCCc2ccccc2)c2cccs2)cc1Cl (stereo not drawn),100.4*,109.7*,1.9,-2.1,-40.7,/
Cc1ccc(CNC(=O)CN(C)S(=O)(=O)c2cccs2)cc1,0.6,-10.4,-0.1,-3.9,0.4,-4.1
Cc1cccnc1NC(=O)c1cc2ccccc2oc1=O,22.7,90.3*,-2.8,5.3,-6.1,-3.4
O=C(CN1CCCc2ccccc21)NCCc1ccc(Cl)cc1,3.9,29.1,3.5,0.4,4.1,-7.9
COc1cccc(NC(=S)N2CCN(C(c3ccccc3)c3ccccc3)CC2)c1,10.8,29.4,-2.3,0.5,-13.9,-41.2
O=[N+]([O-])c1ccc(Nc2nc(N/N=C\c3ccc4c(c3)OCO4)nc(N3CCCCC3)n2)cc1,99.8*,32.1,-1.3,3.6,-13.4,-3.0
O=c1c2c(nc3c(-c4ccc(Cl)cc4)c[nH]n13)CCCC2,100.2*,11.6,-0.2,0.1,-15.6,-7.2
CC(C)Cn1c(N)c(C(=O)COC(=O)[C@@H]2CCCN2C(=O)c2cccs2)c(=O)n(C)c1=O,-7.3,0.8,1.1,-2.0,7.9,4.5
COc1ccc(CCNC(=O)C2CC(c3cc(C(F)(F)F)cc(C(F)(F)F)c3)=NO2)cc1 (stereo not drawn),/,33.2,/,/,/,2.8
COc1cc(C(=O)OCC(=O)NCCN2C(=O)CSC2=O)ccc1OCc1c(C)noc1C,-1.4,1.2,-3.8,-7.0,0.4,/
COCc1cc(=O)n2[nH]c(-c3cccc(Br)c3)cc2n1,100.3*,-37.1,-2.7,-0.4,-4.5,9.8
C=Cc1ccc(CSc2cc(C)nc3nc(C)nn23)cc1,/,7.0,-1.8,/,/,-12.8
O=C(Nc1ccc(N2CCOCC2)cc1)c1cnsn1,-7.0,78.1*,-3.2,9.0,2.2,/
C=CCc1cccc2cc(C(=O)Nc3ccc(S(=O)(=O)Nc4nnc(CC)s4)cc3)c(=O)oc12,-10.4,72.4*,-3.2,-0.9,14.7,-0.3
COc1c(C(CC(C)C)OC(C)=O)ccc2c1C(=O)OCc1cc(C)cc(O)c1O2 (stereo not drawn),/,71.9*,/,/,/,-0.3
CN1CCN(/C=N/C2=C(C#N)C(c3ccccc3)C3=C(CC(C)(C)CC3=O)O2)CC1 (stereo not drawn),75.2*,1.5,-1.6,-7.0,5.4,-0.2
COc1ccc(C(=O)/C(=C\c2ccco2)N2C=CC=CC2=C(C#N)C#N)cc1,39.8,106.8*,7.2,-3.0,-30.5,0.6
CCCCNc1nc2ccccc2n1CC(=O)Nc1c(C)cccc1CC,11.8,39.0,0.2,8.9,-4.2,1.4
Cc1cc(Br)ccc1OCCN1CC(C)OC(C)C1 (stereo not drawn),-10.6,30.8,1.2,-8.2,-4.8,8.4
O=C(Nc1ccc(F)cc1)c1oc2ccccc2c1NC(=O)C1CCCC1,2.9,70.9*,0.0,-5.2,-0.6,-10.8
C/C(=N\NC(=O)C1COc2ccccc2O1)c1ccccn1 (stereo not drawn),99.4*,43.0,-1.9,-8.8,-16.9,-13.1
Cc1ccc(Sc2ccc(CN3CCCCC3)cc2[N+](=O)[O-])cc1,79.2*,6.2,-1.7,12.0,-12.5,/
